Type in all cases: functional
Assay [1] relates to HeLa. Briefly: Cytotoxicity against human HeLa cells assessed as cell growth at 10^-6 M after 48 hrs by SRB assay relative to control. The note with it: read-out: Activity. Put shortly: (§1)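 HeLa (NCI source) kept in RPMI 1640 with 10% FBS and 2 mM L-glutamine, 37°C, 5% CO2. Cells seeded at 5,000/well, incubated overnight, then exposed 48 h to drug at final 10^-4 to 10^-7 M from 10^-2 M DMSO stock. Fixed with 10% TCA, stained with 0.4% SRB for 20 min, dye dissolved in 10 mM Tris, OD 540 nm. % growth = 100×(T–T₀)/(C–T₀). Mean of three experiments.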

The test system of assay [2] is HeLa. Briefly: Cytotoxicity against human HeLa cells assessed as cell growth at 10^-7 M after 48 hrs by SRB assay relative to control. The note with it: read-out: Activity. The essentials: as §1
In general terms: The SRB assay estimates cell density from bound dye.

Assay [3] concerns HeLa. Briefly: Cytotoxicity against human HeLa cells assessed as cell growth at 10^-5 M after 48 hrs by SRB assay relative to control. Particulars: read-out: Activity. Put shortly: as §1
Assay [4] relates to HeLa. Briefly: Cytotoxicity against human HeLa cells assessed as growth inhibition after 48 hrs by SRB assay. The essentials:
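HeLa in RPMI 1640/10% FBS/2 mM glutamine, seeded at 5,000 cells/well overnight, then treated 48 h at final 10^-4 to 10^-7 M (DMSO stock 10^-2 M). Read by SRB: TCA fixation, 0.4% SRB stain, Tris solubilisation, OD 540 nm. Growth corrected for time-zero OD. Mean % growth plotted against molar concentration; GI50 taken as the concentration giving 50% growth inhibition.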

For assay [5], the system named is HeLa. Briefly: Cytotoxicity against human HeLa cells assessed as cell growth at 10^-4 M after 48 hrs by SRB assay relative to control. The note with it: read-out: Activity. Put shortly: as §1

Structures can show the parent of a compound that is named as a salt.

For `COc1cccc2c1C(=O)c1c(O)c3c(c(O)c1C2=O)C[C@@](O)(C(=O)CO)C[C@@H]3O[C@H]1C[C@H](N)[C@H](O)[C@H](C)O1` [DOXORUBICIN HYDROCHLORIDE], the growth at 1 µM in the assay on HeLa [1] was -82.9%. Also, the growth at 0.1 µM in the assay on HeLa [2] was -76.8%. The growth at 10 µM in the assay on HeLa [3] was -84.1%. Besides, in the assay with HeLa [4], the concentration for 50% growth inhibition (GI50) is less than 0.1 µM. In addition, the growth at 100 µM with HeLa [5] was -84.6%.
For the molecule `COc1cccc(/C=C/C(=O)N2CCC=CS2(=O)=O)c1`, the growth at 1 µM in the assay with HeLa [1] was found to be 92.2%. Also, in the assay with HeLa [2], the growth at 0.1 µM was 90.8%. For the same molecule, the growth at 10 µM in the assay on HeLa [3] stood at 68.7%. In the assay on HeLa [4], the concentration for 50% growth inhibition (GI50) amounted to 23.7 µM and the “growth inhibition (GI)” value is “Dose-dependent effect”. Further, the growth at 100 µM in the assay on HeLa [5] is -79.7%.
For `O=C(/C=C/c1cccc(C(F)(F)F)c1)N1CCC=CS1(=O)=O`, the growth at 1 µM in the assay on HeLa [1] is 86.3%. For the same molecule, the growth at 0.1 µM in the assay on HeLa [2] was found to be 95.5%. Further, in the assay with HeLa [3], the growth at 10 µM was 34.9%. In the assay on HeLa [4], the 50% growth inhibitory concentration (GI50) was 19.6 µM and the “growth inhibition (GI)” value was “Dose-dependent effect”. Also, in the assay with HeLa [5], the growth at 100 µM was -64.8%.
Turning to `O=C(/C=C/c1cccs1)N1CCC=CS1(=O)=O`, in the assay with HeLa [1], the growth at 1 µM stood at 74.2%. Further, the growth at 0.1 µM in the assay with HeLa [2] was found to be 92.1%. For the same molecule, the growth at 10 µM in the assay with HeLa [3] is 53.4%. Besides, in the assay with HeLa [4], the concentration for 50% growth inhibition (GI50) is 18.8 µM and the “growth inhibition (GI)” value is “Dose-dependent effect”. Also, the growth at 100 µM in the assay with HeLa [5] is -75.3%.
As for `COc1cc(/C=C/C(=O)N2CCC=CS2(=O)=O)cc(OC)c1OC`, the growth at 1 µM in the assay with HeLa [1] came out at 71.4%. Moreover, the growth at 0.1 µM in the assay with HeLa [2] came out at 79.8%. Also, the growth at 10 µM in the assay on HeLa [3] is 46.8%. In the assay on HeLa [4], the GI50 was 14.3 µM and the “growth inhibition (GI)” value is “Dose-dependent effect”. The growth at 100 µM in the assay on HeLa [5] is -80.6%.
For `O=C(/C=C/c1c(Cl)nc2ccccn12)N1CCC=CS1(=O)=O`, in the assay on HeLa [1], the growth at 1 µM turned out to be 59%. Further, in the assay with HeLa [2], the growth at 0.1 µM came out at 87%. The growth at 10 µM with HeLa [3] turned out to be 20.6%. Further, in the assay on HeLa [4], the GI50 worked out at 8.2 µM and the “growth inhibition (GI)” value is “Dose-dependent effect”. The growth at 100 µM with HeLa [5] was -78.5%.
`O=C(/C=C/c1c[nH]c2ccc(F)cc12)N1CCC=CS1(=O)=O`: the growth at 1 µM with HeLa [1] is 87.6%. Also, the growth at 0.1 µM with HeLa [2] is 90.4%. For the same molecule, the growth at 10 µM in the assay on HeLa [3] turned out to be 25.3%. Further, in the assay with HeLa [4], the GI50 amounted to 18.8 µM and the “growth inhibition (GI)” value was “Dose-dependent effect”. Also, the growth at 100 µM in the assay with HeLa [5] is -48%.
As for `O=C(/C=C/c1ccc(Cl)cc1)N1CCC=CS1(=O)=O`, the growth at 1 µM in the assay with HeLa [1] came out at 80.2%. Moreover, the growth at 0.1 µM in the assay on HeLa [2] is 90.7%. Moreover, the growth at 10 µM in the assay with HeLa [3] was found to be 53.5%. In the assay with HeLa [4], the GI50 was found to be 26.4 µM and the “growth inhibition (GI)” value is “Dose-dependent effect”. Further, the growth at 100 µM with HeLa [5] is -30.5%.
In the case of `O=C(c1cccc(Cl)c1)N1CCC=CS1(=O)=O`, the growth at 1 µM in the assay on HeLa [1] amounted to 86.7%. Besides, the growth at 0.1 µM in the assay with HeLa [2] stood at 100%. Moreover, in the assay with HeLa [3], the growth at 10 µM turned out to be 55.4%. Besides, in the assay on HeLa [4], the GI50 worked out at 45.4 µM and the “growth inhibition (GI)” value is “Dose-dependent effect”. Moreover, the growth at 100 µM with HeLa [5] was 10.8%.
On to `COc1ccccc1/C=C/C(=O)N1CCC=CS1(=O)=O`, for which the growth at 1 µM in the assay on HeLa [1] came out at 35%. The growth at 0.1 µM in the assay with HeLa [2] came out at 76.7%. Further, the growth at 10 µM in the assay with HeLa [3] is 14.6%. Further, in the assay on HeLa [4], the GI50 turned out to be 0.1 µM and the “growth inhibition (GI)” value was “Dose-dependent effect”. Further, the growth at 100 µM with HeLa [5] is -80.1%.
Turning to `O=C(/C=C/c1cccc(-c2ccccc2)c1)N1CCC=CS1(=O)=O`, the growth at 1 µM in the assay on HeLa [1] was 86.5%. For the same molecule, the growth at 0.1 µM in the assay on HeLa [2] worked out at 97.6%. Also, the growth at 10 µM in the assay with HeLa [3] worked out at 32.9%. In addition, in the assay with HeLa [4], the 50% growth inhibitory concentration (GI50) came to 19.8 µM and the “growth inhibition (GI)” value is “Dose-dependent effect”. Moreover, in the assay with HeLa [5], the growth at 100 µM is -63%.
For the molecule `COc1cc(/C=C/C(=O)N2CCC=CS2(=O)=O)cc(OC)c1`, the growth at 1 µM with HeLa [1] turned out to be 32.5%. Moreover, in the assay with HeLa [2], the growth at 0.1 µM stood at 82.5%. Further, the growth at 10 µM with HeLa [3] was -60.1%. In the assay with HeLa [4], the GI50 was less than 0.1 µM and the “growth inhibition (GI)” value was “Dose-dependent effect”. In the assay on HeLa [5], the growth at 100 µM was -78.4%.
Regarding `Cc1ccc(/C=C/C(=O)N2CCC=CS2(=O)=O)cc1`, in the assay with HeLa [1], the growth at 1 µM was determined as 81.4%. Besides, in the assay with HeLa [2], the growth at 0.1 µM stood at 86.8%. In addition, the growth at 10 µM in the assay with HeLa [3] is 26.3%. Besides, in the assay on HeLa [4], the GI50 turned out to be 18.6 µM and the “growth inhibition (GI)” value was “Dose-dependent effect”. The growth at 100 µM with HeLa [5] is -33.5%.
`O=C(/C=C/c1ccoc1)N1CCC=CS1(=O)=O`: the growth at 1 µM in the assay with HeLa [1] was 80.2%. Also, the growth at 0.1 µM in the assay with HeLa [2] was found to be 92%. Also, in the assay on HeLa [3], the growth at 10 µM is 57.7%. In addition, in the assay on HeLa [4], the concentration for 50% growth inhibition (GI50) was 20.3 µM and the “growth inhibition (GI)” value was “Dose-dependent effect”. Also, in the assay with HeLa [5], the growth at 100 µM is -78.1%.
On to `O=C(/C=C/c1cccc(F)c1)N1CCC=CS1(=O)=O`, for which the growth at 1 µM in the assay with HeLa [1] was determined as 42.4%. Further, the growth at 0.1 µM in the assay with HeLa [2] came to 96.8%. For the same molecule, the growth at 10 µM in the assay on HeLa [3] was -39.2%. Also, in the assay with HeLa [4], the 50% growth inhibitory concentration (GI50) is less than 0.1 µM and the “growth inhibition (GI)” value is “Dose-dependent effect”. In addition, in the assay with HeLa [5], the growth at 100 µM was -69%.
In the case of `Cc1ccc(C(=O)N2CCC=CS2(=O)=O)cc1[N+](=O)[O-]`, the growth at 1 µM with HeLa [1] worked out at 93.7%. The growth at 0.1 µM in the assay on HeLa [2] is 97.1%. Besides, the growth at 10 µM with HeLa [3] came to 67.6%. For the same molecule, in the assay on HeLa [4], the 50% growth inhibitory concentration (GI50) came to 39.2 µM and the “growth inhibition (GI)” value is “Dose-dependent effect”. Further, in the assay on HeLa [5], the growth at 100 µM is -11.2%.
`O=C(/C=C/c1ccc([N+](=O)[O-])cc1)N1CCC=CS1(=O)=O`: the growth at 1 µM with HeLa [1] came to 90.4%. Also, the growth at 0.1 µM in the assay with HeLa [2] is 100%. For the same molecule, the growth at 10 µM in the assay with HeLa [3] was determined as 59%. Further, in the assay on HeLa [4], the GI50 was 24.4 µM and the “growth inhibition (GI)” value was “Dose-dependent effect”. In the assay on HeLa [5], the growth at 100 µM is -71.6%.
As to `O=C(/C=C/c1ccccc1F)N1CCC=CS1(=O)=O`, the growth at 1 µM with HeLa [1] amounted to 62.3%. The growth at 0.1 µM in the assay on HeLa [2] came to 78.5%. The growth at 10 µM with HeLa [3] is 52.4%. In addition, in the assay on HeLa [4], the GI50 worked out at 13.7 µM and the “growth inhibition (GI)” value is “Dose-dependent effect”. Besides, the growth at 100 µM in the assay with HeLa [5] was -75.3%.
With `Cc1cccc(/C=C/C(=O)N2CCC=CS2(=O)=O)c1`, the growth at 1 µM in the assay on HeLa [1] amounted to 89.5%. Also, the growth at 0.1 µM in the assay on HeLa [2] was 99.9%. The growth at 10 µM in the assay with HeLa [3] was found to be 35%. In the assay on HeLa [4], the GI50 was 20.7 µM and the “growth inhibition (GI)” value is “Dose-dependent effect”. Besides, the growth at 100 µM in the assay on HeLa [5] is -67.1%.
On to `COc1ccc(/C=C/C(=O)N2CCC=CS2(=O)=O)cc1`, for which, in the assay with HeLa [1], the growth at 1 µM stood at 83.8%. In addition, in the assay on HeLa [2], the growth at 0.1 µM was 84.7%. The growth at 10 µM in the assay on HeLa [3] was 68.1%. In the assay on HeLa [4], the concentration for 50% growth inhibition (GI50) worked out at 24.4 µM and the “growth inhibition (GI)” value is “Dose-dependent effect”. Moreover, in the assay with HeLa [5], the growth at 100 µM was -55.3%.

In general, GI50 refers to the concentration that inhibits growth by half.

(Values after ChEMBL document CHEMBL4002592, “Piperlongumine derived cyclic sulfonamides (sultams): Synthesis and in vitro exploration for therapeutic potential against HeLa cancer cell lines” (2017).)
